Common to all, as to format: in vivo, human
In data set [1] the test system is adults with T2DM. Kind of data set: Analysis of GI AEs. The essentials:
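Adults with T2DM from four phase III trials received once-weekly subcutaneous injections, escalated every 4 weeks (0.25, 0.5, 1.0 mg). Nausea reports were counted from baseline to week 30. Proportions were plotted against time by dose, with each dose split into high/low exposure halves by Cavg at the maintenance dose. Logistic regression adjusted for trial, sex, age group, escalation regimen and Japanese race. LOCF and completer sensitivity analyses were run.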

Data set [2] concerns adults with T2DM. As to conditions: semaglutide 0.5 and 1.0 mg.
Data set [3] can be described thus: Semaglutide exposure: average steady-state concentration. Conditions: mean Cavg at steady state. The gist of the method: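 Plasma samples were taken 4–5 times per participant, at weeks 4, 8, 16 and 30, plus week 56 except in SUSTAIN 1. Assay was validated LC-MS/MS with LLOQ 0.729 nmol/L; samples below it were excluded. Average steady-state concentration at the randomized once-weekly subcutaneous maintenance dose was derived from individual clearance estimates of a population-PK analysis.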

The test system of data set [4] is adults with T2DM. Kind of data set: Exposure-response analysis of elevated serum calcitonin. The essentials:
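Serum calcitonin was measured by chemiluminescent immunometric assay (range 2.0–2000 pg/mL). Only participants with normal baseline values and post-baseline data were included, without imputation. The proportion with elevated calcitonin at any time until end-of-treatment was plotted with 95% CI against Cavg quantiles, with placebo at zero exposure. A covariate-adjusted exposure-response model was fitted.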

As for `CC[C@H](C)[C@H](NC(=O)[C@H](Cc1ccccc1)NC(=O)[C@H](CCC(=O)O)NC(=O)[C@H](CCCCNC(=O)COCCOCCNC(=O)COCCOCCNC(=O)CC[C@H](NC(=O)CCCCCCCCCCCCCCCCC(=O)O)C(=O)O)NC(=O)[C@H](C)NC(=O)[C@H](C)NC(=O)[C@H](CCC(N)=O)NC(=O)CNC(=O)[C@H](CCC(=O)O)NC(=O)[C@H](CC(C)C)NC(=O)[C@H](Cc1ccc(O)cc1)NC(=O)[C@H](CO)NC(=O)[C@H](CO)NC(=O)[C@@H](NC(=O)[C@H](CC(=O)O)NC(=O)[C@H](CO)NC(=O)[C@@H](NC(=O)[C@H](Cc1ccccc1)NC(=O)[C@@H](NC(=O)CNC(=O)[C@H](CCC(=O)O)NC(=O)C(C)(C)NC(=O)[C@@H](N)Cc1cnc[nH]1)[C@@H](C)O)[C@@H](C)O)C(C)C)C(=O)N[C@@H](C)C(=O)N[C@@H](Cc1c[nH]c2ccccc12)C(=O)N[C@@H](CC(C)C)C(=O)N[C@H](C(=O)N[C@@H](CCCNC(=N)N)C(=O)NCC(=O)N[C@@H](CCCNC(=N)N)C(=O)NCC(=O)O)C(C)C` [semaglutide], the “proportion of participants reporting nausea” value in data set [1] (during the first 4 weeks, also for participants with high exposure) is recorded as below 7%. Besides, the “concentration of semaglutide estimated to be tolerated without nausea by 95% of participants” value is below 5 nM in data set [1] (week 1) and above 30 nM in data set [1] (week 30). The “increase from baseline to end‐of‐trial in mean resting pulse rate” value in data set [2] is 2−4 bpm. Besides, the Semaglutide exposure is recorded as 15.0 nmol/L in data set [3] (All men, dose 0.5 mg once weekly); 29.9 nmol/L in data set [3] (All men, dose 1.0 mg once weekly); 15.3 nmol/L in data set [3] (All participants, dose 0.5 mg once weekly); 30.6 nmol/L in data set [3] (All participants, dose 1.0 mg once weekly); 15.9 nmol/L in data set [3] (All women, dose 0.5 mg once weekly); 31.7 nmol/L in data set [3] (All women, dose 1.0 mg once weekly). In addition, the “proportion of participants with serum calcitonin concentrations above the reference ranges” value in data set [4] (any time after baseline until end‐of‐treatment, 36 of 1395 participants, placebo data included in the analysis) is on record as 2.6%. Also, in data set [4] (range of exposures achieved with 0.5 and 1.0 mg, no effect vs placebo), the “dependence of elevated calcitonin levels on exposure” value is given as “independent of exposure”.
